Assay results: ChEMBL document CHEMBL4706580, “4-Amino-1,2,4-triazole-3-thione-derived Schiff bases as metallo-β-lactamase inhibitors” (Eur J Med Chem, 2020)
Each block holds one molecule with its values, some of them ahead of it. Active and inactive are the calls of the source. The rule behind the calls is not given here.

Experiments:
[1] = Inhibition of beta-lactamase VIM-2 (unknown origin) expressed in Escherichia coli LZ2310 assessed as potentiation of cefoxitin antibacterial activity by measuring cefoxitin induced diameter of inhibition zone at 80 uM incubated for 18 hrs by disk diffusion method (reference value: 14 mm)
Method in brief: (§1)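 Efflux-deficient E. coli LZ2310 (NorE, MdfA, AcrA knocked out) carrying pLB-II with the cloned MBL gene. Mueller-Hinton, CLSI disk diffusion; antibiotic disks (30 µg cefoxitin for VIM-2, 10 µg ampicillin for VIM-4, 30 µg ceftazidime for NDM-1/IMP-1) loaded with inhibitor in DMSO (≤15 µL). Zone diameter after 18 h, 35 ± 1 °C; DMSO and 220 µg EDTA controls. Triplicate.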

[2] = Inhibition of beta-lactamase IMP-1 (unknown origin) expressed in Escherichia coli BL21(DE3) using imipenem as substrate by measuring substrate hydrolysis at 200 uM by spectrophotometric analysis
Method in brief: (§2)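 Purified enzyme (overproduced in E. coli BL21(DE3), pET-9a; ion-exchange and gel filtration), 1-70 nM final. Reporter substrate 150 μM imipenem, read at 300 nm, 30 °C, 50 mM HEPES pH 7.5. Single-point screen at 100 or 200 μM; Ki from v0/vi vs [I] (0.5–1,000 μM final) assuming competitive inhibition, or Dixon plot. Triplicate.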

[3] = Inhibition of beta-lactamase IMP-1 (unknown origin) expressed in Escherichia coli BL21(DE3) using imipenem as substrate by measuring substrate hydrolysis at 100 uM by spectrophotometric analysis; method in brief: as §2
[4] = Inhibition of beta-lactamase NDM-1 (unknown origin) expressed in Escherichia coli LZ2310 assessed as potentiation of ceftazidime antibacterial activity by measuring ceftazidime induced diameter of inhibition zone at 80 uM incubated for 18 hrs by disk diffusion method (reference value: 15 mm); method in brief: as §1
[5] = Inhibition of beta-lactamase NDM1 (unknown origin) expressed in Escherichia coli BL21(DE3) using cefotaxime/nitrocefin as substrate by measuring substrate hydrolysis by spectrophotometric analysis
Method in brief: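 His-tagged enzyme from E. coli BL21(DE3) pET-15b, affinity-purified, 1-70 nM final. Reporter substrate 120 μM cefotaxime (260 nm) or 100 μM nitrocefin (482 nm), 30 °C, 50 mM HEPES pH 7.5. Inhibitor 0.5–1,000 μM final; competitive Ki from v0/vi vs [I] slope or Dixon plot. Triplicate.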

[6] = Inhibition of beta-lactamase VIM2 (unknown origin) expressed in Escherichia coli BL21(DE3) using imipenem as substrate by measuring substrate hydrolysis at 100 uM by spectrophotometric analysis; method in brief: as §2
[7] = Inhibition of beta-lactamase VIM4 (unknown origin) expressed in Escherichia coli BL21(DE3) using imipenem as substrate by measuring substrate hydrolysis by spectrophotometric analysis; method in brief: as §2
[8] = Inhibition of beta-lactamase L1 (unknown origin) expressed in Escherichia coli BL21(DE3) using nitrocefin as substrate by measuring substrate hydrolysis at 100 uM preincubated for 30 mins by spectrophotometric analysis
Method in brief: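 Enzyme 0.2–0.8 nM in 25 mM HEPES pH 7.5 with 50 μM ZnCl2 final, pre-incubated 30 min at 21 °C with inhibitor (100 μM screen). Nitrocefin 100 μM final, read at 482 nm, 30 °C. Residual activity vs three uninhibited samples; Ki (1–100 μM inhibitor) from Hanes linearization, competitive model. Triplicate.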

Escherichia coli [9] = experiment: Synergistic antibacterial activity against NDM-1 producing Escherichia coli assessed as MIC of imipenem at 32 ug/ml by broth microdilution method; type: functional; conditions: dose 32 µg/ml
Escherichia coli [10] = experiment: Synergistic antibacterial activity against NDM-1 producing Escherichia coli assessed as MIC of meropenem at 32 ug/ml by broth microdilution method; type: functional; conditions: dose 32 µg/ml
Escherichia coli [11] = experiment: Synergistic antibacterial activity against NDM-1 producing Escherichia coli assessed as MIC of ceftazidime at 32 ug/ml by broth microdilution method; type: functional; conditions: dose 32 µg/ml
Escherichia coli [12] = experiment: Synergistic antibacterial activity against NDM-1 producing Escherichia coli assessed ass MIC of ceftazidime/avibactam at 32 ug/ml by broth microdilution method; type: functional; conditions: dose 32 µg/ml
Method in brief: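 MIC of ceftazidime-avibactam (avibactam fixed at 4 µg/mL) by CLSI broth microdilution in Mueller-Hinton broth. Used the NDM-1-producing multidrug-resistant E. coli clinical isolate SI-001M at 5 × 10⁴ CFU/well, with and without inhibitor at a fixed 32 µg/ml. No colistin added. Triplicate determinations.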

Escherichia coli [13] = experiment: Antibacterial activity against NDM-1 producing Escherichia coli in presence of colistin by broth microdilution method.; type: functional
HeLa [14] = experiment: Cytotoxicity in human HeLa cells assessed as cell lysis upto 250 uM incubated for 72 hrs by membrane integrity assay; type: cell-based
HUVEC = experiment: Cytotoxicity in human HUVEC cells assessed as reduction in cell viability upto 100 uM incubated for 72 hrs by MTT assay; type: cell-based
[15] = Inhibition of beta-lactamase L1 (unknown origin) expressed in Escherichia coli BL21(DE3) using nitrocefin as substrate by measuring substrate hydrolysis at 200 uM preincubated for 30 mins by spectrophotometric analysis
[16] = Inhibition of beta-lactamase VIM2 (unknown origin) expressed in Escherichia coli BL21(DE3) using imipenem as substrate by measuring substrate hydrolysis at 200 uM by spectrophotometric analysis; method in brief: as §2
Escherichia coli [17] = experiment: Synergistic antibacterial activity against NDM-1 producing Escherichia coli assessed as MIC of imipenem at 32 ug/ml in presence of colistin by broth microdilution method; type: functional; conditions: dose 32 µg/ml
Escherichia coli [18] = experiment: Synergistic antibacterial activity against NDM-1 producing Escherichia coli assessed as MIC of meropenem at 32 ug/ml in presence of colistin by broth microdilution method; type: functional; conditions: dose 32 µg/ml
Method in brief: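 Broth microdilution per CLSI in Mueller-Hinton broth against a multidrug-resistant NDM-1-producing E. coli clinical isolate (SI-001M), inoculum 5 × 10⁴ CFU/well. […] Run in triplicate.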

Escherichia coli [19] = experiment: Synergistic antibacterial activity against NDM-1 producing Escherichia coli assessed as MIC of ceftazidime at 32 ug/ml in presence of colistin by broth microdilution method; type: functional; conditions: dose 32 µg/ml
Escherichia coli [20] = experiment: Synergistic antibacterial activity against NDM-1 producing Escherichia coli assessed ass MIC of ceftazidime/avibactam at 32 ug/ml in presence of colistin by broth microdilution method; type: functional; conditions: dose 32 µg/ml
HeLa [21] = experiment: Cytotoxicity in human HeLa cells assessed as reduction in cell viability upto 250 uM incubated for 72 hrs by MTT assay; type: cell-based
[22] = Inhibition of beta-lactamase CphA (unknown origin) expressed in Escherichia coli BL21(DE3) using imipenem as substrate by measuring substrate hydrolysis at 100 uM by spectrophotometric analysis
Method in brief: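 Enzyme 0.2–0.8 nM in 15 mM cacodylate pH 6.5, no added zinc, pre-incubated 30 min at 21 °C with inhibitor (100 μM screen). Imipenem substrate added from 10 mM stock; hydrolysis at 300 nm, 30 °C. Residual activity vs three uninhibited samples; Ki (1–100 μM inhibitor) by Hanes linearization, competitive model. Triplicate.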

[23] = Inhibition of beta-lactamase VIM-2 (unknown origin) expressed in Escherichia coli XL-1 assessed as potentiation of cefoxitin antibacterial activity by measuring cefoxitin induced diameter of inhibition zone at 80 uM incubated for 18 hrs by disk diffusion method (reference value: 8 mm)
Method in brief: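 Wild-type efflux E. coli XL-1 Blue transformed with pLB-II-VIM-2. Mueller-Hinton disk diffusion per CLSI, 30 µg cefoxitin disks loaded with inhibitor dissolved in DMSO (≤15 µL). Growth-inhibition zone measured after 18 h at 35 ± 1 °C; DMSO negative and 220 µg EDTA positive controls. Triplicate.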

[24] = Inhibition of beta-lactamase NDM1 (unknown origin) expressed in Escherichia coli BL21(DE3) using cefotaxime/nitrocefin as substrate by measuring substrate hydrolysis at 50 uM by spectrophotometric analysis
[25] = Inhibition of beta-lactamase VIM2 (unknown origin) expressed in Escherichia coli BL21(DE3) using imipenem as substrate by measuring substrate hydrolysis by spectrophotometric analysis; method in brief: as §2
[26] = Inhibition of beta-lactamase VIM4 (unknown origin) expressed in Escherichia coli BL21(DE3) using imipenem as substrate by measuring substrate hydrolysis at 100 uM by spectrophotometric analysis; method in brief: as §2

- inhibition zone (IZ) [1]: 14 mm
- inhibition [2]: inactive
- inhibition [3]: inactive
- inhibition zone (IZ) [4]: 15 mm
- inhibition [6]: inactive
- inhibition [8]: inactive
- MIC (Escherichia coli [9]): 8 µg/mL
- MIC (Escherichia coli [10]): 16 µg/mL
- MIC (Escherichia coli [11]): > 256 µg/mL
- MIC (Escherichia coli [12]): > 256 µg/mL
- MIC (Escherichia coli [13]): > 256 µg/mL
- inhibition [15]: inactive
- inhibition [16]: inactive
- MIC (Escherichia coli [17]): 4 µg/mL
- MIC (Escherichia coli [18]): 8 µg/mL
- MIC (Escherichia coli [19]): > 256 µg/mL
- MIC (Escherichia coli [20]): 4 µg/mL
SMILES: Oc1ccc(/C=N/n2c(-c3ccc(-c4ccccc4)cc3)n[nH]c2=S)c(O)c1
- Ki [5]: 1.8 µM
- Ki [7]: 2 µM
- Activity (HeLa [14]): Non-Toxic
- Activity (HUVEC): Non-Toxic
- Activity (HeLa [21]): Non-Toxic

- inhibition zone (IZ) [1]: 18 mm
- inhibition [22]: 68%
- inhibition [3]: 63%
- inhibition zone (IZ) [23]: 15 mm
- inhibition [24]: 39%
- inhibition [26]: 65%
- inhibition [8]: 55%
SMILES: Cc1ccccc1-c1n[nH]c(=S)n1/N=C/c1cccc(O)c1O
- Ki [25]: 5.2 µM
